Source: ChEMBL document CHEMBL1123837, “1-Amino-substituted 4-methyl-5H-pyrido[3',4':4,5]pyrrolo[3,2-c]pyridines: a new class of antineoplastic agents” (J Med Chem, 1987)
pIC50: −log10 of the molar value. Blank lines part the entries; values can stand above or below the compound they belong to. Active and inactive are the calls of the source. The rule behind the calls is not given here.

What was measured:
[1] = test system: Mus musculus; experiment: In vivo antitumor activity was determined against P388 leukemia cells expressed as treated/control at the dose of 10 mg/kg; format: functional
Summary of the method: (§1)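 Following NCI protocols, 10^6 viable P388 leukemia cells were inoculated ip on day 0 into male or female CDF1 hybrid mice, 10 per test group. Compounds in distilled water were given ip (0.1 mL/10 g body weight) at various doses on days 1–5. T/C = median survival day of treated / median survival day of negative controls × 100.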

[2] = test system: Mus musculus; experiment: In vivo antitumor activity was evaluated on L1210 leukemia model and percent of treated/control of tumor cells was determined at 10 mg/kg dosage concentration; format: functional
Summary of the method: as §1, with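 “10^5” for “10^6”, “L1210” for “P388”, “dosed” for “given”, “daily” for “at various doses”, “treated mice” for “treated”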

[3] = test system: Mus musculus; experiment: In vivo antitumor activity was evaluated on L1210 leukemia model and median survival day was determined at 5 mg/kg dosage concentration; format: functional
Summary of the method: (§2)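 L1210 leukemia, 10^5 viable cells inoculated ip on day 0 into CDF1 hybrid male or female mice, 10 mice per group. Compounds were given ip in distilled water (0.1 mL/10 g body weight) on days 1-5. Vehicle controls were treated the same way. NCI protocols were followed. T/C = median survival day of treated mice / median survival day of vehicle controls × 100.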

[4] = test system: Mus musculus; experiment: In vivo antitumor activity was evaluated on L1210 leukemia model and number of survivors (animals) was determined at 40 mg/kg dosage concentration; number of survivors given as 0/10; format: functional; summary of the method: as §2
[5] = test system: Mus musculus; experiment: In vivo antitumor activity was evaluated on L1210 leukemia model and number of survivors (animals) was determined at 1.25 mg/kg dosage concentration; number of survivors given as 0/10; format: functional; summary of the method: as §2
[6] = test system: Mus musculus; experiment: In vivo antitumor activity was evaluated on L1210 leukemia model and median survival day was determined at 20 mg/kg dosage concentration; format: functional; summary of the method: as §2
[7] = test system: Mus musculus; experiment: In vivo antitumor activity was evaluated on L1210 leukemia model and median survival day was determined at 10 mg/kg dosage concentration; format: functional; summary of the method: as §2
[8] = test system: Mus musculus; experiment: In vivo antitumor activity was evaluated on L1210 leukemia model and number of survivors (animals) was determined at 50 mg/kg dosage concentration; number of survivors given as 0/10; format: functional; summary of the method: as §2
[9] = test system: Mus musculus; experiment: In vivo antitumor activity was evaluated on L1210 leukemia model and weight change in tumors was determined at 20 mg/kg dosage concentration; format: functional
[10] = test system: Calf thymus DNA; experiment: Binding affinity for DNA by ethidium bromide displacement assay; format: nucleic-acid assay; settings: Bos taurus
Summary of the method: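 Competitive ethidium bromide displacement with calf thymus DNA at 10 µg/mL in 20 mM Na phosphate buffer, 0.1 M NaCl, 1 mM EDTA, pH 7.4. The apparent DNA affinity constant is given in 10^6 M^-1 ± standard deviation, from 6 values across two independent experiments.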

[11] = test system: Mus musculus; experiment: In vivo antitumor activity was evaluated on L1210 leukemia model and median survival day was determined at 2.5 mg/kg dosage concentration.; format: functional; summary of the method: as §2
[12] = test system: Mus musculus; experiment: In vivo antitumor activity was evaluated on L1210 leukemia model and percent of treated/control of tumor cells was determined at 1.25 mg/kg dosage concentration; format: functional
Summary of the method: as §1, with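 “10^5” for “10^6”, “L1210” for “P388”, “dosed” for “given”, “daily” for “at various doses”, “treated mice” for “treated”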

[13] = test system: Mus musculus; experiment: In vivo antitumor activity was evaluated on L1210 leukemia model and number of survivors (animals) was determined at 2.5 mg/kg dosage concentration; number of survivors given as 0/10; format: functional; summary of the method: as §2
[14] = test system: Mus musculus; experiment: In vivo antitumor activity was evaluated on L1210 leukemia model and percent of treated/control of tumor cells was determined at 2.5 mg/kg dosage concentration.; format: functional
Summary of the method: as §1, with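 “10^5” for “10^6”, “L1210” for “P388”, “dosed” for “given”, “daily” for “at various doses”, “treated mice” for “treated”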

[15] = test system: Mus musculus; experiment: In vivo antitumor activity was evaluated on L1210 leukemia model and percent of treated/control of tumor cells was determined at 50 mg/kg dosage concentration; format: functional
Summary of the method: as §1, with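 “10^5” for “10^6”, “L1210” for “P388”, “dosed” for “given”, “daily” for “at various doses”, “treated mice” for “treated”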

[16] = test system: Mus musculus; experiment: In vivo antitumor activity was evaluated on L1210 leukemia model and median survival day was determined at 40 mg/kg dosage concentration; format: functional; summary of the method: as §2
[17] = test system: Mus musculus; experiment: In vivo antitumor activity was evaluated on L1210 leukemia model and weight change in tumors was determined at 50 mg/kg dosage concentration; format: functional
[18] = test system: Mus musculus; experiment: In vivo antitumor activity was evaluated on L1210 leukemia model and weight change in tumors was determined at 5 mg/kg dosage concentration; format: functional
[19] = test system: Mus musculus; experiment: In vivo antitumor activity was evaluated on L1210 leukemia model and number of survivors (animals) was determined at 20 mg/kg dosage concentration; number of survivors given as 0/10; format: functional; summary of the method: as §2
[20] = test system: Mus musculus; experiment: In vivo antitumor activity was determined against P388 leukemia cells expressed as treated/control at the dose of 20 mg/kg; format: functional; summary of the method: as §1
[21] = test system: Mus musculus; experiment: In vivo antitumor activity was determined against P388 leukemia cells expressed as number of animals survived; format: functional
Summary of the method: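 P388 leukemia, 10^6 viable cells inoculated ip on day 0 into CDF1 hybrid male or female mice, 10 mice per group. Compounds were given ip in distilled water (0.1 mL/10 g body weight) at various doses on days 1-5. Vehicle controls were treated the same way. NCI protocols were followed.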

[22] = test system: Mus musculus; experiment: In vivo antitumor activity was evaluated on L1210 leukemia model and weight change in tumors was determined at 10 mg/kg dosage concentration; format: functional
[23] = test system: Mus musculus; experiment: In vivo antitumor activity was evaluated on L1210 leukemia model and weight change in tumors was determined at 2.5 mg/kg dosage concentration.; format: functional
[24] = test system: Mus musculus; experiment: In vivo antitumor activity was determined against P388 leukemia cells expressed as treated/control at the dose of 50 mg/kg; format: functional; summary of the method: as §1
[25] = test system: Mus musculus; experiment: In vivo antitumor activity was determined against P388 leukemia cells expressed as treated/control at the dose of 40 mg/kg; format: functional; summary of the method: as §1
[26] = test system: Mus musculus; experiment: In vivo antitumor activity was evaluated on L1210 leukemia model and weight change in tumors was determined at 1.25 mg/kg dosage concentration; format: functional
[27] = test system: Mus musculus; experiment: In vivo antitumor activity was evaluated on L1210 leukemia model and percent of treated/control of tumor cells was determined at 20 mg/kg dosage concentration; format: functional; summary of the method: as §2
[28] = test system: Mus musculus; experiment: In vivo antitumor activity was evaluated on L1210 leukemia model and number of survivors (animals) was determined at 5 mg/kg dosage concentration; number of survivors given as 0/10; format: functional; summary of the method: as §2
[29] = test system: Mus musculus; experiment: In vivo antitumor activity was evaluated on L1210 leukemia model and median survival day was determined at 1.25 mg/kg dosage concentration; format: functional; summary of the method: as §2
[30] = test system: Mus musculus; experiment: In vivo antitumor activity was evaluated on L1210 leukemia model and percent of treated/control of tumor cells was determined at 40 mg/kg dosage concentration; format: functional
Summary of the method: as §1, with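 “10^5” for “10^6”, “L1210” for “P388”, “dosed” for “given”, “daily” for “at various doses”, “treated mice” for “treated”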

[31] = test system: L1210; experiment: In vitro cytotoxicity against L1210 cells was determined after 48 hours of incubation; format: functional, Mus musculus; settings: Mus musculus, L1210, 48 h; read-out: ID50 (the source's name)
Summary of the method: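 Exponentially growing L1210 cells were cultured in RPMI 1640 with 2 mM glutamine, penicillin/streptomycin and 10% fetal calf serum, under 5% CO2 at 37 °C. Drugs dissolved in distilled water were added to cells at 0.8 × 10^5 cells/mL for 48 h, then cells were counted. ID50 was estimated by regression of dose-response data, as the mean of two values from two independent experiments.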

[32] = test system: Mus musculus; experiment: In vivo antitumor activity was evaluated on L1210 leukemia model and median survival day was determined at 50 mg/kg dosage concentration; format: functional; summary of the method: as §2
[33] = test system: Mus musculus; experiment: In vivo antitumor activity was evaluated on L1210 leukemia model and percent of treated/control of tumor cells was determined at 5 mg/kg dosage concentration; format: functional
Summary of the method: as §1, with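 “10^5” for “10^6”, “L1210” for “P388”, “dosed” for “given”, “daily” for “at various doses”, “treated mice” for “treated”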

[34] = test system: Mus musculus; experiment: In vivo antitumor activity was evaluated on L1210 leukemia model and number of survivors (animals) was determined at 10 mg/kg dosage concentration; number of survivors given as 3/10; format: functional; summary of the method: as §2
[35] = test system: Mus musculus; experiment: In vivo antitumor activity was evaluated on L1210 leukemia model and weight change in tumors was determined at 40 mg/kg dosage concentration; format: functional
[36] = test system: Mus musculus; experiment: In vivo antitumor activity was determined against P388 leukemia cells expressed as treated/control at the dose of (2.5-40)mg/kg(nontoxic at highest dose tested.); IA = Inactive; format: functional, organism-based; summary of the method: as §1
[37] = test system: Mus musculus; experiment: In vivo antitumor activity was determined against P388 leukemia cells expressed as treated/control at the dose of (5-20)mg/kg; IA = Inactive; format: functional, organism-based; summary of the method: as §1
[38] = test system: Mus musculus; experiment: In vivo antitumor activity was determined against P388 leukemia cells expressed as treated/control at the dose of 50 mg/kg;T = toxic at this dose; format: organism-based; set-up: dose 50 mg/kg; summary of the method: as §1
[39] = test system: Mus musculus; experiment: In vivo antitumor activity was determined against P388 leukemia cells expressed as treated/control at the dose of (5-50)mg/kg; IA = Inactive; format: functional, organism-based; summary of the method: as §1
[40] = test system: Mus musculus; experiment: In vivo antitumor activity was determined against P388 leukemia cells expressed as treated/control at the dose of (5-100)mg/kg (nontoxic at highest dose tested.); IA = Inactive; format: functional, organism-based; summary of the method: as §1

SMILES: Cc1c[nH]c(NCCCN(C)C)c2c3cnccc3nc1-2
T/C [1]: 156
T/C [2]: 177%
Median survival day [3]: 14
Survivors [4]: 0
Survivors [5]: 0
Median survival day [6]: 15.6
Median survival day [7]: 16.25
Survivors [8]: 0
Weight changes [9]: -1.7 g
K aff [10]: 20000 M⁻¹
Median survival day [11]: 12.9
T/C [12]: 127.5%
Survivors [13]: 0
T/C [14]: 140%
T/C [15]: 89%
Median survival day [16]: 9.25
Weight changes [17]: -2.4 g
Weight changes [18]: 0.3 g
Survivors [19]: 0
T/C [20]: 186
Survivors [21]: 1
Weight changes [22]: 0.5 g
Weight changes [23]: 0.3 g
T/C [24]: 181
T/C [25]: 184
Weight changes [26]: 0.3 g
T/C [27]: 169.5%
Survivors [28]: 0
Median survival day [29]: 11.75
T/C [30]: 100%
pIC50 [31]: 6.80
Median survival day [32]: 8.2
T/C [33]: 152%
Survivors [34]: 3
Weight changes [35]: -1.1 g

K aff [10]: 30000 M⁻¹
SMILES: Cc1cnc(NCCCN2CCOCC2)c2c3cnccc3n(C)c12
T/C [36]: inactive
pIC50 [31]: 5.28

K aff [10]: 30000 M⁻¹
SMILES: CCN(CC)CCCCNc1[nH]cc(C)c2nc3ccncc3c1-2
T/C [37]: inactive
T/C [38]: Toxic
pIC50 [31]: 4.92

K aff [10]: 17000 M⁻¹
SMILES: CCN(CC)CCCNc1nccc2c1c1cnccc1n2C
T/C [39]: inactive
pIC50 [31]: 5.80

K aff [10]: 40000 M⁻¹
SMILES: CCN(CC)CCCCNc1ncc(C)c2c1c1cnccc1n2C
T/C [40]: inactive
